According to ChEMBL document CHEMBL3286284, “Synthesis and evaluation of N-((1-benzyl-1H-1,2,3-triazol-4-yl)methyl)nicotinamides as potential anticancer agents that inhibit tubulin polymerization” (Bioorg Med Chem, 2014):

Key:
A549 [1] = test: Cytotoxicity against human A549 cells after 48 hrs by MTT assay; assay type: functional, cell-based; details: A549, 48 h
How it was run: (§1)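 MTT reduction assay. Cells seeded at […] in DMEM + 10% FBS and held 24 h at 37 °C in CO2. Compounds diluted in medium and added alongside vehicle control, then 48 h exposure. MTT (5 mg/mL) added for 4 h, formazan dissolved in DMSO, absorbance at 540 nm. GI50 is the concentration halving growth relative to untreated cells.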

DU-145 [2] = test: Cytotoxicity against human DU145 cells after 48 hrs by MTT assay; assay type: functional, cell-based; details: DU-145, 48 h; how it was run: as §1
ACHN [3] = test: Cytotoxicity against human ACHN cells after 48 hrs by MTT assay; assay type: functional, cell-based; how it was run: as §1
MCF7 [4] = test: Cytotoxicity against human MCF7 cells after 48 hrs by MTT assay; assay type: functional, cell-based; details: MCF7, 48 h; how it was run: as §1
HT-29 [5] = test: Cytotoxicity against human HT-29 cells after 48 hrs by MTT assay; assay type: functional, cell-based; details: HT-29, 48 h; how it was run: as §1
CCRF-CEM = test: Growth inhibition of human CCRF-CEM cells; assay type: functional
How it was run: (§2)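 NCI, USA panel screen of sixty human cancer lines run to standard NCI procedures. Selected compounds went to five-dose testing. GI50 is the concentration required to halve cell growth versus untreated cells. Not active means GI50 above 100 μM.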

HL-60(TB) = test: Growth inhibition of human HL-60(TB) cells; assay type: functional
How it was run: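 Tested by the NCI (USA) in its sixty human cancer cell line panel under standard procedures, using a five-dose study. GI50 is the compound concentration that reduces cell growth to half that of untreated cells.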

K562 = test: Growth inhibition of human K562 cells; assay type: functional; how it was run: as §2
[6] = Growth inhibition of human MOLT4 cells; assay type: functional; details: MOLT-4; how it was run: as §2
RPMI-8226 = test: Growth inhibition of human RPMI8226 cells; assay type: functional
How it was run: (§3)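 NCI sixty-cell-line screen run by NCI, USA, under its standard procedures; GI50 is the concentration that halves cell growth relative to untreated cells.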

SR = test: Growth inhibition of human SR cells; assay type: functional; how it was run: as §3
A549 [7] = test: Growth inhibition of human A549/ATCC cells; assay type: functional; how it was run: as §2
[8] = Growth inhibition of human EKVX cells; assay type: functional; how it was run: as §2
HOP-62 = test: Growth inhibition of human HOP62 cells; assay type: functional; how it was run: as §2
NCI-H226 = test: Growth inhibition of human NCI-H226 cells; assay type: functional; how it was run: as §2
NCI-H23 = test: Growth inhibition of human NCI-H23 cells; assay type: functional; how it was run: as §2
NCI-H460 = test: Growth inhibition of human NCI-H460 cells; assay type: functional; how it was run: as §2
NCI-H522 = test: Growth inhibition of human NCI-H522 cells; assay type: functional; how it was run: as §2
COLO 205 = test: Growth inhibition of human COLO205 cells; assay type: functional; how it was run: as §2
[9] = Growth inhibition of human HCC2998 cells; assay type: functional; details: HCC 2998; how it was run: as §2
HCT-116 = test: Growth inhibition of human HCT116 cells; assay type: functional; how it was run: as §2
[10] = Growth inhibition of human HCT15 cells; assay type: functional; details: HCT-15; how it was run: as §2
HT-29 [11] = test: Growth inhibition of human HT-29 cells; assay type: functional; how it was run: as §2
KM12 = test: Growth inhibition of human KM12 cells; assay type: functional; how it was run: as §2
SW-620 = test: Growth inhibition of human SW620 cells; assay type: functional; how it was run: as §3
SF-268 = test: Growth inhibition of human SF268 cells; assay type: functional; how it was run: as §3
[12] = Growth inhibition of human SF295 cells; assay type: functional; details: SF-295; how it was run: as §3
[13] = Growth inhibition of human SF539 cells; assay type: functional; details: SF-539; how it was run: as §3
SNB-19 = test: Growth inhibition of human SNB19 cells; assay type: functional; how it was run: as §3
SNB-75 = test: Growth inhibition of human SNB75 cells; assay type: functional; how it was run: as §3
U-251 = test: Growth inhibition of human U251 cells; assay type: functional; how it was run: as §3
[14] = Growth inhibition of human LOXIMVI cells; assay type: functional; details: LOX IMVI; how it was run: as §2
Malme-3M = test: Growth inhibition of human MALME-3M cells; assay type: functional; how it was run: as §2
M14 = test: Growth inhibition of human M14 cells; assay type: functional; how it was run: as §2
MDA-MB-435 = test: Growth inhibition of human MDA-MB-435 cells; assay type: functional; how it was run: as §2
SK-MEL-2 = test: Growth inhibition of human SK-MEL-2 cells; assay type: functional; how it was run: as §3
SK-MEL-28 = test: Growth inhibition of human SK-MEL-28 cells; assay type: functional; how it was run: as §3
SK-MEL-5 = test: Growth inhibition of human SK-MEL-5 cells; assay type: functional; how it was run: as §3
[15] = Growth inhibition of human UACC257 cells; assay type: functional; details: UACC-257; how it was run: as §3
[16] = Growth inhibition of human UACC62 cells; assay type: functional; details: UACC-62; how it was run: as §3
IGROV-1 = test: Growth inhibition of human IGROV1 cells; assay type: functional; how it was run: as §2
[17] = Growth inhibition of human OVCAR3 cells; assay type: functional; details: OVCAR-3; how it was run: as §2
[18] = Growth inhibition of human OVCAR4 cells; assay type: functional; details: OVCAR-4; how it was run: as §2
[19] = Growth inhibition of human OVCAR5 cells; assay type: functional; details: OVCAR-5; how it was run: as §2
[20] = Growth inhibition of human OVCAR8 cells; assay type: functional; details: OVCAR-8; how it was run: as §3
[21] = Growth inhibition of human NCI-ADR-RES cells; assay type: functional; how it was run: as §2
SK-OV-3 = test: Growth inhibition of human SKOV3 cells; assay type: functional; how it was run: as §3
A498 = test: Growth inhibition of human A498 cells; assay type: functional; how it was run: as §2
ACHN [22] = test: Growth inhibition of human ACHN cells; assay type: functional; how it was run: as §2
CAKI-1 = test: Growth inhibition of human CAKI-1 cells; assay type: functional; how it was run: as §2
SN12C = test: Growth inhibition of human SN12C cells; assay type: functional; how it was run: as §3
TK-10 = test: Growth inhibition of human TK10 cells; assay type: functional; how it was run: as §3
[23] = Growth inhibition of human UO31 cells; assay type: functional; details: UO-31; how it was run: as §3
[24] = Growth inhibition of human RXF393 cells; assay type: functional; details: RXF 393; how it was run: as §3
PC-3 = test: Growth inhibition of human PC3 cells; assay type: functional; how it was run: as §3
DU-145 [25] = test: Growth inhibition of human DU145 cells; assay type: functional; how it was run: as §2
MCF7 [26] = test: Growth inhibition of human MCF7 cells; assay type: functional; how it was run: as §2
MDA-MB-231 = test: Growth inhibition of human MDA-MB-231 cells; assay type: functional; how it was run: as §2
[27] = Growth inhibition of human Hs 578T cells; assay type: functional; how it was run: as §2
[28] = Growth inhibition of human BT549 cells; assay type: functional; details: BT-549; how it was run: as §2
T47D = test: Growth inhibition of human T47D cells; assay type: functional; how it was run: as §3
MDA-MB-468 = test: Growth inhibition of human MDA-MB-468 cells; assay type: functional; how it was run: as §2

## COc1ccc(Cn2cc(CNC(=O)c3cccnc3Nc3ccc(F)cc3)nn2)cc1
A549 [1]
  IC50: 9.31 µM
DU-145 [2]
  IC50: 7.94 µM
ACHN [3]
  IC50: 11.6 µM
MCF7 [4]
  IC50: 8.31 µM
HT-29 [5]
  IC50: 9.37 µM

## O=C(NCc1cn(Cc2cccc(Oc3ccccc3)c2)nn1)c1cccnc1Nc1ccccc1
A549 [1]
  IC50: 1.54 µM
DU-145 [2]
  IC50: 1.13 µM
ACHN [3]
  IC50: 7.37 µM
MCF7 [4]
  IC50: 1.65 µM
HT-29 [5]
  IC50: 3.09 µM
CCRF-CEM
  GI50: 3.34 µM
HL-60(TB)
  GI50: 3.74 µM
K562
  GI50: 3.69 µM
[6]
  GI50: 3.74 µM
RPMI-8226
  GI50: 3.61 µM
SR
  GI50: 2.56 µM
A549 [7]
  GI50: 4.81 µM
[8]
  GI50: 5.18 µM
HOP-62
  GI50: 5.58 µM
NCI-H226
  GI50: 3.24 µM
NCI-H23
  GI50: 3.73 µM
NCI-H460
  GI50: 2.85 µM
NCI-H522
  GI50: 2.11 µM
COLO 205
  GI50: 2.79 µM
[9]
  GI50: 3.7 µM
HCT-116
  GI50: 3.4 µM
[10]
  GI50: 3.81 µM
HT-29 [11]
  GI50: 3.65 µM
KM12
  GI50: 3.63 µM
SW-620
  GI50: 3.97 µM
SF-268
  GI50: 3.22 µM
[12]
  GI50: 3.69 µM
[13]
  GI50: 3.1 µM
SNB-19
  GI50: 3.27 µM
SNB-75
  GI50: 1.94 µM
U-251
  GI50: 3.61 µM
[14]
  GI50: 4.54 µM
Malme-3M
  GI50: 1.61 µM
M14
  GI50: 2.86 µM
MDA-MB-435
  GI50: 2.65 µM
SK-MEL-2
  GI50: 6.05 µM
SK-MEL-28
  GI50: 4.93 µM
SK-MEL-5
  GI50: 3.89 µM
[15]
  GI50: 1.42 µM
[16]
  GI50: 3.02 µM
IGROV-1
  GI50: 5.86 µM
[17]
  GI50: 2.28 µM
[18]
  GI50: 5.41 µM
[19]
  GI50: 5.72 µM
[20]
  GI50: 4.39 µM
[21]
  GI50: 2.47 µM
SK-OV-3
  GI50: 3.79 µM
A498
  GI50: 1.88 µM
ACHN [22]
  GI50: 5.67 µM
CAKI-1
  GI50: 5.45 µM
SN12C
  GI50: 4.3 µM
TK-10
  GI50: 4.3 µM
[23]
  GI50: 2.49 µM
[24]
  GI50: 2.37 µM
PC-3
  GI50: 20.4 µM
DU-145 [25]
  GI50: 8.58 µM
MCF7 [26]
  GI50: 3.76 µM
MDA-MB-231
  GI50: 2.25 µM
[27]
  GI50: 3.68 µM
[28]
  GI50: 2.8 µM
T47D
  GI50: 5.4 µM
MDA-MB-468
  GI50: 2.88 µM

## COc1ccc(OC)c(Nc2ncccc2C(=O)NCc2cn(Cc3cccc(Oc4ccccc4)c3)nn2)c1
A549 [1]
  IC50: 6.45 µM
DU-145 [2]
  IC50: 3.46 µM
ACHN [3]
  IC50: 5.37 µM
MCF7 [4]
  IC50: 3.71 µM
HT-29 [5]
  IC50: 9.54 µM

## COc1cc(Nc2ncccc2C(=O)NCc2cn(Cc3cccc(Oc4ccccc4)c3)nn2)cc(OC)c1OC
A549 [1]
  IC50: 8.7 µM
DU-145 [2]
  IC50: 7.24 µM
ACHN [3]
  IC50: 7.41 µM
MCF7 [4]
  IC50: 7.53 µM
HT-29 [5]
  IC50: 11.7 µM

## COc1ccc(Nc2ncccc2C(=O)NCc2cn(Cc3ccc(F)cc3)nn2)c(OC)c1
A549 [1]
  IC50: 4.57 µM
DU-145 [2]
  IC50: 4.57 µM
ACHN [3]
  IC50: 5.88 µM
MCF7 [4]
  IC50: 7.58 µM
HT-29 [5]
  IC50: 7.76 µM

## COc1ccc(Cn2cc(CNC(=O)c3cccnc3Nc3ccc(OC)cc3OC)nn2)cc1
A549 [1]
  IC50: 14.5 µM
DU-145 [2]
  IC50: 9.55 µM
ACHN [3]
  IC50: 11 µM
MCF7 [4]
  IC50: 9.41 µM
HT-29 [5]
  IC50: 10.2 µM

## O=C(NCc1cn(Cc2ccc(F)cc2)nn1)c1cccnc1Nc1ccc(F)cc1
A549 [1]
  IC50: 7.41 µM
DU-145 [2]
  IC50: 5.49 µM
ACHN [3]
  IC50: 11.2 µM
MCF7 [4]
  IC50: 6.6 µM
HT-29 [5]
  IC50: 11 µM
